Experimental data taken from PubChem BioAssay AID504533 (Broad Institute, 2011).
Values joined by “and” are separate entries in the source; they are usually repeats but may differ in a detail not shown here. Equal values may be shown once. Records with an inconclusive call do not appear. Active and inactive are the calls of the source.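 The calls were made as follows: active = compound whose fitted half-maximal viability-loss concentration is within ten times its top tested dose in every test run; inconclusive = test runs disagree, or a weak flat or poorly fitted curve; inactive = every test run inactive.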

tested on: not listed separately; experiment: viability loss of control HMLE line – cell-based, HMLE_sh_eGFP, luminescence, powder samples, set 5, counter-screen for breast cancer stem cell project, dose response (AID 504533); conditions: HMLE_sh_eGFP viability, CellTiter-Glo luminescence, 72 h; at 19.5 µM (top of the series)
How it was run: (§1)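 System: HMLE breast epithelial cells expressing shRNA against eGFP. Buffer or medium: serum-free CSC screening medium. Dosing: 100 nL compound pinned into each well. Times: about 72 h compound exposure at 37 °C. Technique: CellTiter-Glo luminescence, reagent diluted 1:3 in PBS. Measure: cell viability. Benchmarks: DMSO neutral control, 160 µM puromycin positive control.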

| Compound | activity change, negative = viability loss |
| --- | --- |
| O=C(Nc1nncs1)c1ccc(COc2ccccc2)o1 | 3.92% (inactive) |
| Cc1coc(NC(=O)c2ccc(COc3ccccc3)o2)n1 | 3.69% (inactive) |
| Cc1csc(NC(=O)c2ccc(COc3ccccc3S(C)(=O)=O)o2)n1 | 2.08% (inactive) |
| COCc1ccc(C(=O)Nc2nc(C)cs2)o1 | 15.3% (inactive) |
| CC(C)NC(=O)c1ccc(COc2ccccc2)o1 | -2.28% (inactive) |
| C/C(=C\C(=O)NC1=NCCS1)c1ccc(C)cc1 | -3.46% (inactive) |
| N#Cc1cnc(NC(=O)c2ccc(COc3ccccc3)o2)s1 | -1.72% (inactive) |
| Cc1cc(C)c(OCC(=O)N/N=C/c2ccc[nH]2)c(C)c1 | 1.17% (inactive) |
| Cc1cc(Br)ccc1OCC(=O)N/N=C/c1ccc[nH]1 | -25.7% (inactive) |
| Cc1csc(NC(=O)c2ccc(CS(=O)(=O)c3ccccc3)o2)n1 | -13.3% (inactive) |
| CCN(CC)C(=O)c1ccc(COc2ccccc2)o1 | 6.38% (inactive) |
| C/C(=C\C(=O)NC1=NCCS1)c1ccc(CC(C)C)cc1 | 17.8% (inactive) |
| N#Cc1ccc(/C=C/C(=O)NC2=NCCS2)cc1 | -10.2% (inactive) |
| CC(C)c1ccc(/C=C/C(=O)Nc2nc3ccccc3s2)cc1 | -0.373% (inactive) |
| Cc1csc(NC(=O)c2ccc(COC(C)(C)C)o2)n1 | -4.37% (inactive) |
| Cc1csc(NC(=O)c2ccc(COC(C)C)o2)n1 | -0.134% (inactive) |
| CC(C)c1ccc(/C=C/C(=O)N(C)C2=NCCS2)cc1 | 10.1% (inactive) |
| Cc1coc(NC(=O)/C=C/c2ccc(C(C)C)cc2)n1 | -6.75% (inactive) |
| Cn1c(C(=O)NC2=NCCS2)cc2ccccc21 | -5.73% (inactive) |

same assay, conditions: HMLE_sh_eGFP viability, CellTiter-Glo luminescence, 72 h; at 30 µM (top of the series)

| Compound | activity change, negative = viability loss |
| --- | --- |
| Cc1ccc2cc(C(=O)NC3=NCCS3)n(C)c2c1 | -4.12% (inactive) |

tested on: HMLE_sh_eGFP viability, CellTiter-Glo luminescence, 72 h; experiment: as above; conditions: not given
How it was run: as §1

| Compound | AC50 |
| --- | --- |
| CC(C)Cc1ccc(/C=C/C(=O)NC2=NCCS2)cc1 | 3.27 µM |
| Cc1csc(NC(=O)c2ccc(COCc3ccccc3)o2)n1 | 19.6 µM |
| Cc1cccc(OCc2ccc(C(=O)Nc3nc(C)cs3)o2)c1 | 0.656 µM and 4.39 µM |
| Cc1csc(NC(=O)c2ccc(CCc3ccccc3)o2)n1 | 9.08 µM |
| COc1cccc(OCc2ccc(C(=O)Nc3nc(C)cs3)o2)c1 | 2.64 µM |
| Cc1csc(NC(=O)c2ccc(CNc3ccccc3)o2)n1 | 5.09 µM |
